Assay outcomes: PubChem BioAssay, Sanford-Burnham Center for Chemical Genomics
PPC-1+TRAIL kill: kills PPC-1 cancer cells in the presence of TRAIL. PPC-1 cells + TRAIL, ATPLite viability luminescence. cell killing (% activity), % at 4 µM or 5 µM. 0.41% of 220,000 active;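 active = cell killing above 50% in the first pass at 4 µM, then a duplicate retest at 5 µM averaging 50% or more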
FLuc inhib CS: counter-screen for luciferase assay inhibitors: firefly luciferase inhibition; 1.5% of 200,000 active; P08659; ATPLite firefly luciferase biochemical luminescence, 10 min; inhibition, % at 10 µM;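 active = inhibition above about 50% when tested at 10 µM, limit read from the data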
Target sequence (P08659 whole entry, looked up): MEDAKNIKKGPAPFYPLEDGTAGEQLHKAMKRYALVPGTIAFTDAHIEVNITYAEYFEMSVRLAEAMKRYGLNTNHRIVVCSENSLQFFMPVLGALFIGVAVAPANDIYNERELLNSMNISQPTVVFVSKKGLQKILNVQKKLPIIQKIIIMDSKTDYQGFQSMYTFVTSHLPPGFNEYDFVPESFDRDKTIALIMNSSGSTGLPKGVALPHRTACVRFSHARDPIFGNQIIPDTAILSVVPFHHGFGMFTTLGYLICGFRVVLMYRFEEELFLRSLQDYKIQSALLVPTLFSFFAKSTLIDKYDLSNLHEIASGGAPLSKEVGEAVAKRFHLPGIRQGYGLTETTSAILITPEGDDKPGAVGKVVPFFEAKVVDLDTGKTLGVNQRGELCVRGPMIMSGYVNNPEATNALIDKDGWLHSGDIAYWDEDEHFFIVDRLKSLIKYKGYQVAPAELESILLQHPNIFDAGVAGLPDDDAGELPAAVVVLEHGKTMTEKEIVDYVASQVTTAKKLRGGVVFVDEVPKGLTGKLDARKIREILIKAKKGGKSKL
FLuc stim CS: firefly luciferase counter-screen for stimulation assays. P08659. AID 1027. 200,000 tested, under 10 active. ATPlite luciferase biochemical, luminescence, 10 min; 0 = ATP-free wells, 1 = DMSO control. activation factor at 10 µM;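 active = luciferase activation factor, scaled between plate controls, of at least 2 with compound at 10 µM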
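System: luciferase plus luciferin reagent, cell-free; medium: PBS as buffer for the ATP substrate; dosing: test compounds dosed from 2 mM stocks in 100% DMSO; timing: 10 min post-reagent at room temperature; measured by: luminescence measurement of luciferase light output; evaluation: luciferase activation, seen as luminescence increase over controls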
TRAIL sens C8: caspase-8 TRAIL sensitization | NB7+C8 cells + TRAIL, ATPlite viability luminescence | inhibition (viability loss, TRAIL sensitization), % at 10 µM | 1% of 360,000 active | AID 624354;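 active = compounds causing at least 50% loss of cell viability in the single-dose screen, relative to plate controls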
Hits are given with their value; i = inactive; nt = no result given. In the library only some 1.6% were active in any assay of this set; here they are far more common.

SMILES	PPC-1+TRAIL kill	FLuc inhib CS	FLuc stim CS	TRAIL sens C8
C=C1C(=O)O[C@H]2[C@H]1[C@H](OC(=O)CC(=O)O[C@@H]1C[C@@H](C)[C@@H]3C=CC(=O)[C@@]3(C)[C@H]3OC(=O)C(=C)[C@H]13)C[C@@H](C)[C@H]1C=CC(=O)[C@]12C	i	nt	nt	i
C/C(=C\c1ccc(N(C)C)cc1)[N+](=O)[O-]	i	i	i	50
CCOC(=O)C(=CNc1ccc(C(O)(C(=O)OCC)C(F)(F)F)cc1C)C(=O)OCC (configuration not stated)	i	i	i	73
CC(C)c1oc(=O)cc2c1[C@@H](O)[C@H]1OC(=O)[C@@]3(C)CC[C@@H](O)[C@@]2(C)C13 (some centres not stated)	i	i	i	i
C[C@@H]([C@@H](O)c1ccccc1)N(C)C(=O)Cc1ccccc1	nt	nt	nt	i
CN(C)c1ccc(/C=C/[N+](=O)[O-])cc1	i	i	i	i
CNC(=O)Oc1ccc(-c2cn3cc(Cl)ccc3n2)cc1	55	93	i	84
C=C1[C@@H](C)[C@H]2[C@H](Cc3ccccc3)NC(=O)[C@]23OC(=O)/C=C/[C@H](O)CCC[C@@H](C)C/C=C/[C@H]3[C@@H]1O	i	i	i	i
CCCC[C@@H](C)C[C@@H](C)C(=O)N(C)[C@@H](CC(C)C)C(=O)N[C@H](C(=O)N(C)[C@H](C(=O)N1C[C@@H](O)C[C@H]1C(=O)N1C(=O)C=C[C@@H]1C)C(C)C)C(C)OC(C)=O (some centres not stated)	nt	nt	nt	89
CN1CCN(Cc2cn(C)c3ccccc23)CC1CCO (configuration not stated)	nt	nt	nt	i
CC(=O)OC1CC2OC3C=C(C)CCC3(C)C1(C)C21CO1 (configuration not stated)	nt	nt	nt	58
CCOC(=O)[C@]12Cc3cc(OC)ccc3[C@H]1N(CC(=O)OC)C(=O)c1ccccc12	nt	nt	nt	i
CCC(=Nc1ccc2c(c1)CCC2)c1c(O)n(-c2ccc(OC)cc2)c(=O)[nH]c1=O	i	nt	nt	i
O=C(NC1CCCCC1)[C@@H]1CC=C[C@@H]2CCN(Cc3ccccc3)C(=O)[C@@H]21	nt	nt	nt	i
COC1CCC(OC2CC(C3(C)CCC4(CC(O)C(C)C(C(C)/C=C(\C)C(=O)C(C)CC(C)C(=O)O)O4)O3)OC3(OC(C4OC(O)(CO)C(C)CC4C)CC3C)C2C)OC1C (configuration not stated)	nt	nt	nt	81
CC(=O)Nc1ccccc1C(=O)OCC(=O)c1ccc2ccccc2c1	i	i	i	i
CCOC(=O)[C@]12Cc3cc(OC)ccc3[C@H]1N(C1CCCCC1)C(=O)c1ccccc12	nt	nt	nt	85
CN1/C(=C\C=C\C2=[N+](C)c3ccc4ccccc4c3C2(C)C)C(C)(C)c2ccccc21	66	i	i	nt
C[N+](C)(C)CC1CCCC1=O (configuration not stated)	nt	nt	nt	i
Cc1cccc(OP(N)(N)=O)c1C	i	i	i	i
CC[C@@H]1C(=O)OC[C@@H]1Cc1cncn1C	i	i	i	i
Cc1ccc(N)c(N)c1	nt	nt	nt	i
Cc1ccc(S(=O)(=O)CC(=O)c2cc(C)c(OC(=O)N(C)C)c(C)c2)cc1	i	i	i	i
CC12CCC3C(CCC4(O)CC(O)CCC34C=NO)C1(O)CCC2C1=COC(=O)C1 (configuration not stated)	nt	nt	nt	69
COP(=O)(OC)C(O)C(Cl)(Cl)Cl (configuration not stated)	i	i	i	nt
SMILES	PPC-1+TRAIL kill	FLuc inhib CS	FLuc stim CS	TRAIL sens C8
O=c1[nH]c(O)c(N=Nc2ccc3c(c2)OCCO3)c(=O)[nH]1	i	69	i	i
CCOC(=O)[C@]12Cc3cc(OC)ccc3[C@H]1N(C)C(=O)c1cc(OC)ccc12	nt	nt	nt	i
CN1CCN(Cc2nc3ccccc3n2C)CC1	i	i	i	i
Cc1cc(/C=C2/C(=O)NC(=O)N(C)C2=O)c(C)n1-c1ccccc1	i	62	i	i
COc1ccc(C(CC(=O)N2CCC3(CC2)OCCO3)NS(=O)(=O)c2ccc(OC)cc2)cc1 (configuration not stated)	54	i	i	i
O=C(c1ccccc1)C(CN1CCCC1)c1ccccc1 (configuration not stated)	57	i	i	i
O=C(CCc1ccccc1)N1Cc2cc(-c3ccccc3)ccc2-n2nncc2C1	nt	nt	nt	i
O=[N+]([O-])c1ccc(O)c([N+](=O)[O-])c1	nt	nt	nt	i
Cn1c(NN=O)nc2ccccc21	i	i	i	57
CN1/C(=C\C=Nc2ccccc2)C(C)(C)c2ccccc21	i	i	i	i
O=c1[nH]c2ccccc2n1C1CCN(C(c2cc3ccccc3o2)c2nnnn2Cc2ccccc2)CC1 (configuration not stated)	nt	nt	nt	87
O=c1[nH]c(=S)[nH]c(O)c1N=Nc1ccc2c(c1)OCO2	i	53	i	i
CCN1/C(=C/C=C/C2=[N+](CC)c3ccccc3C2(C)C)C(C)(C)c2ccccc21	nt	nt	nt	71
Cc1[nH]c2ccccc2c1C(=O)C(=O)N1CC2CC(C1)c1cccc(=O)n1C2 (configuration not stated)	i	i	i	i
CC(C)CN(CC(C)C)c1ccc(C=C2C(=O)NC(=S)NC2=O)cc1[N+](=O)[O-]	i	i	i	i
CN(C)CC1CSCCC1(O)c1ccccc1 (configuration not stated)	i	i	i	i
CN1/C(=C\C=C2C(=O)NC(=O)NC2=O)C(C)(C)c2ccccc21	i	i	i	i
CC1OC(OC2C=C3CCC4C(CCC5(C)C(c6ccc(=O)oc6)CCC45O)C3(C)CC2)C(O)C(OC2OC(CO)C(O)C(O)C2O)C1O (configuration not stated)	nt	nt	nt	75
COc1cccc2c1C(=O)c1c(O)c3c(c(O)c1C2=O)CC(O)(C(C)=NO)CC3OC1CC(N)C(O)C(C)O1 (configuration not stated)	nt	nt	nt	53
CC12CC1(C)C(=O)N(c1cc(Cl)cc(Cl)c1)C2=O (configuration not stated)	nt	nt	nt	i
CN(C)C1(c2nnnn2CCOC(=O)Nc2ccc(Cl)cc2)CCCCC1	i	i	i	i
CN(C)CC(C(=O)Cc1ccccc1)c1ccccc1 (configuration not stated)	nt	nt	nt	63
CCOC(=O)[C@]12Cc3c(cc(OC)c(OC)c3OC)[C@H]1N(C1CCCCC1)C(=O)c1ccccc12	nt	nt	nt	90
C[C@]12CC[C@H]3C(CCC4(O)CC(O)CC[C@]34C=O)C1=CC[C@H]2c1ccc(=O)oc1 (some centres not stated)	nt	nt	nt	54
C=C1C(=O)O[C@@H]2C[C@@H](C)[C@@H]3C=CC(=O)[C@@]3(C)[C@@H](OC(=O)CC(=O)O[C@H]3[C@@H]4C(=C)C(=O)O[C@@H]4C[C@@H](C)[C@@H]4C=CC(=O)[C@]43C)[C@H]12	i	nt	nt	95
CCOc1cc2c(cc1OCC)-n1cccc1C(c1ccc(OC(F)F)cc1)NC2 (configuration not stated)	nt	nt	nt	i
Cc1cc(/C=C2\C(=O)NC(=O)N(c3ccc(F)cc3)C2=O)c(C)n1-c1cccc(C(=O)O)c1	i	i	i	i
CC1=C(O)C(=O)C=C2C1=CC=C1C2(C)CCC2(C)C3CC(C)(C(=O)O)CCC3(C)CCC12C (configuration not stated)	nt	nt	nt	89
CNC(=O)Oc1cccc(-c2cn3cc(OC(=O)NC)ccc3n2)c1	i	73	i	i
